Screens as filed in PubChem.
TAAR1 ag – human TAAR1 agonism; Q96RJ0; CHO RD-HGA16 TAAR1, Fluo-8 calcium fluorescence; vehicle wells 0%, saturating PEA agonist 100%; activation, % at 3 µM; actives 0.99% (n = 360,000); AID 624467;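 active means activation above the mean activation of all test compounds in the run plus 3 SD, cut at about 38% in these data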
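System: CHO-derived RD-HGA16 cells with stable Gα16 and human TAAR1 / Times: 17-24 h plating, Fluo-8 75 min 37 °C, 30 min RT / Technique: calcium-sensitive Fluo-8 signal, excitation 470-495, emission 515-575 nm / Measure: % activation relative to PEA EC100 response / Benchmarks: DMSO and PEA EC100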
OX1R antag-1 – blocks the human orexin 1 receptor | OX1R-expressing cells, FRET antagonist read-out | AID 485270 | inhibition, % at 6.6 µM | actives 1.8% (n = 330,000) | O43613; in the data active means inhibition mostly above about 38%, no sharp cut-off; inactive means mostly below about 40%
Target sequence (O43613 whole entry, looked up): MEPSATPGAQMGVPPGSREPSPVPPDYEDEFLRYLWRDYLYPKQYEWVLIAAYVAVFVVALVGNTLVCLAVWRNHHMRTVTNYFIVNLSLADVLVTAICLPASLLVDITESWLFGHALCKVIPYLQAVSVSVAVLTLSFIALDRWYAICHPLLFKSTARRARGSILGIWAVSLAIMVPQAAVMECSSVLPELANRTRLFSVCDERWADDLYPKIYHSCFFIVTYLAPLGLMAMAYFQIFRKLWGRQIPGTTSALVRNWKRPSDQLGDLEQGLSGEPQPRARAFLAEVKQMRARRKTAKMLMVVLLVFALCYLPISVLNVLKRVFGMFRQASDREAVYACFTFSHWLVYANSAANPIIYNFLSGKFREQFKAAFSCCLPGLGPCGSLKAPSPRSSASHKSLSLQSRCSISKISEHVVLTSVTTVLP
OX1R antag-2 – human HCRTR1 antagonism; actives 0.43% (n = 330,000); O43613; inhibition, % at 5 µM; CHO/OX1R cells, Fluo-8 calcium fluorescence, orexin A;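 active means inhibition above its plate's threshold, mean inhibition of all tested compounds on the plate plus 3 SD, cut at about 37% in these data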
GPR7 antag – antagonists of human GPR7 (neuropeptides B/W receptor 1); inhibition, % at 4.4 µM; actives 1.1% (n = 290,000); P48145; AID 1861; GPR7-expressing cells, fluorescence antagonist assay; in the data active means inhibition above about 16%, passing the limit was not always enough;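 further: cells stimulated with the agonist NPW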
TAAR1 antagonist – human TAAR1 antagonism; Q96RJ0; CHO RD-HGA16 TAAR1, Fluo-8 calcium fluorescence, antagonist; inhibition, % at 3 µM; actives 1.5% (n = 360,000); AID 624466;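 active means inhibition above a per-plate cutoff, the mean inhibition of test compounds on that plate plus 3 SD, cut at about 49% in these data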
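Assay system: CHO-derived RD-HGA16 cells stably expressing human TAAR1 plus Gα16. Timing: 140 s kinetic read after compound, 140 s after agonist. Technique: kinetic Fluo-8 calcium fluorescence measurement. Measure: % inhibition of agonist calcium response.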
CHO parental Ca – counter-screen for OX1R antagonists: effect in parental CHO cells | parental CHO-K1, ATP-induced calcium, Fluo-8 fluorescence | inhibition, % at 5.6 µM | actives 0.63% (n = 330,000) | AID 463079;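 active means inhibition above that plate's mean sample inhibition plus 3 SD, cut at about 26% in these data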
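Assay system: untransfected parental CHO cell line. Also added: ATP agonist challenge. Dosing: one dose, 5.6 µM nominal. Measured by: Fluo-8 fluorescence. Read-out: % inhibition. Benchmarks: ATP wells versus no-ATP DMSO wells. Repeats: no replicates.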
A number is an active result; - = inactive; . = no result shown. The list is not random: actives were taken first. Their share in the collection is about 4.5%.

SMILES | TAAR1 ag | OX1R antag-1 | OX1R antag-2 | GPR7 antag | TAAR1 antagonist | CHO parental Ca
O=C(C1CCCO1)N1CCN(Cc2c(O)ccc3ccccc23)CC1 (stereo unspecified) | - | - | - | - | - | 29
CC1Cc2ccccc2N1C(=O)CSc1nc2c(c(=O)n(C)c(=O)n2C)n1Cc1ccccc1 (stereo unspecified) | - | - | - | - | 52 | -
Cc1ccccc1NC(=O)COC(=O)C1(C)CC1(Cl)Cl (stereo unspecified) | - | - | - | - | - | -
OCC1(CCCc2ccccc2)CCN(C2CCSCC2)CC1 | - | - | - | - | - | -
C#CCNC(=O)C1=C[C@@H](C2CC2)[C@H](CCCO)[C@@H](OCC)O1 | - | - | - | - | - | -
CCOC(=O)c1nn(-c2ccc(C)cc2)c(=O)c2c(N)scc12 | - | 77 | - | - | - | -
CC(=O)c1ccc(OCCCC(=O)Nc2cc(Cl)ccc2-n2cncn2)cc1 | - | - | - | - | - | -
CCC(=O)NC(=S)Nc1ccccc1OC | - | - | - | - | - | -
O=C(COC(=O)c1cccc([N+](=O)[O-])c1)Nc1ncc(Br)s1 | - | - | - | . | - | -
CCOc1ccc(S(=O)(=O)NCc2ccncc2)cc1 | - | - | - | 21 | - | -
C[C@H](NC(=O)c1nc[nH]c1C(=O)NCc1ccc(CNC(=O)OC(C)(C)C)cc1)C(=O)OCc1ccccc1 | - | - | - | . | 82 | -
CCOc1cccc(-c2ccc3nncn3c2)c1 | - | . | . | . | - | .
CC(=O)Nc1c(C(=O)Nc2ccc3c(c2)OCO3)oc2ccccc12 | - | - | - | - | - | -
Cc1c(C(=O)N(C)Cc2ccccc2)oc2ccc(S(=O)(=O)N3CCCC3)cc12 | - | - | - | - | - | -
CN(NS(=O)(=O)c1ccccc1)C(=O)c1ccccc1 | - | . | . | . | - | .
N#CC(C#N)=C1C=CC=CN1/C(=C\c1ccco1)C(=O)c1ccccc1 | - | - | - | 39 | - | -
O=C(NCC1CCCN1S(=O)(=O)c1ccccc1)c1cccc(Cl)c1 (stereo unspecified) | - | 60 | - | . | - | -
COc1ccccc1OCCSc1nc2ccccc2n1CCC(=O)O | - | 67 | - | - | - | -
Cc1ccc(-c2nc(C)c(C(=O)O)s2)cc1 | - | - | - | - | - | -
O=C1Nc2ccccc2N=C(c2ccc3c(c2)OCO3)C1N(CCc1ccccc1)C(=O)CSc1ncccn1 (stereo unspecified) | 41 | . | . | . | - | .
CCc1ccc(NC(=O)CC2C(=O)N(c3ccc(C)cc3)C(=O)N2CCc2ccncc2)cc1 (stereo unspecified) | - | - | - | - | - | -
CC(=O)c1c(C)[nH]c(C(=O)COC(=O)CNS(=O)(=O)c2ccccc2)c1C | - | - | - | - | - | -
CCN(c1ccccc1)S(=O)(=O)c1ccc(C(=O)Nc2ccncc2)cc1 | - | - | - | . | - | -
Cc1cc(S(=O)(=O)NC2CCN(Cc3ccccc3)CC2)c(C)cc1Cl | - | - | - | - | - | -
CC(C)Oc1ccccc1/C=N/n1nnnc1N | - | - | - | . | - | -
SMILES | TAAR1 ag | OX1R antag-1 | OX1R antag-2 | GPR7 antag | TAAR1 antagonist | CHO parental Ca
CCCc1cc(=O)oc2cc(OCC(=O)N3CCN(C(=O)C4COc5ccccc5O4)CC3)ccc12 (stereo unspecified) | - | - | - | - | 49 | -
CCOc1ccc(N)c(SSc2cc(OCC)ccc2N)c1 | - | - | - | - | - | 47
COc1ccccc1N1CCN(C(=O)[C@H](C)NS(=O)(=O)c2ccc3c(c2)OCCCO3)CC1 | - | . | . | . | - | .
CC1CCN(C(=O)c2ccc([N+](=O)[O-])o2)CC1 | - | 44 | - | - | - | -
CC1(c2ccccc2)NC(=O)N(CC(=O)Nc2ccccc2N2CCCCC2)C1=O (stereo unspecified) | - | - | - | . | - | -
Cc1nc2ccccc2c(N)c1C(=O)/C=C/c1ccccc1 | 41 | - | - | - | - | -
Cc1ccc(CNc2ccc([N+](=O)[O-])cc2C(N)=O)cc1 | - | - | - | . | - | -
O=C(c1ccc([N+](=O)[O-])o1)N1CCN(Cc2ccccc2)CC1 | - | 30 | - | - | - | -
Cn1c(N)c(-c2ccccc2)c2ccc([N+](=O)[O-])cc2c1=O | - | - | 53 | - | - | 43
O=C(N/N=C/c1ccc([N+](=O)[O-])s1)C(O)c1ccccc1 (stereo unspecified) | - | 56.1 | - | - | - | -
CCOc1cc(NCc2ccccc2)c2ncn(C(C)C)c2c1 | 44 | - | - | . | - | -
CCCCNC(=O)COC(=O)CNC(=O)c1cc(Cl)cc([N+](=O)[O-])c1 | - | 77 | - | - | - | -
COc1ccccc1-c1cc(NC=O)c2ncc(-c3ccc(S(C)(=O)=O)cc3)n2c1 | - | . | . | . | - | .
O=C(NCc1nnnn1-c1ccc(F)cc1)c1ccc([N+](=O)[O-])o1 | - | 54 | - | . | - | -
C=CCn1c(Sc2ncc([N+](=O)[O-])s2)n[nH]c1=O | - | 57 | - | - | - | -
CCCCn1c(=O)[nH]c2nc3cc(NC(C)=O)ccc3nc2c1=O | - | - | - | - | - | -
O=C(c1cc(O)c(O)c([N+](=O)[O-])c1)c1ccccc1F | - | 39 | - | . | - | -
c1ccc2[nH]c(CSc3nc4ccccc4s3)nc2c1 | - | 72 | - | - | - | -
OCc1ccccc1CNCc1ccccc1 | - | - | - | - | - | -
CCCCOc1ccc(CC(=O)NO)cc1 | - | - | - | - | - | 44
CCC(Sc1nc2ccsc2c(=O)n1Cc1ccc(C(=O)O)cc1)C(=O)Nc1ccc(C)c(Cl)c1 (stereo unspecified) | - | - | - | - | 58 | -
C=CC[C@@H](Cc1ccc(F)cc1)C(=O)OC[C@@H]1CCCN1C(=O)[C@H](CC=C)CC(=O)N[C@H](CO)Cc1ccccc1 | - | 64.1 | 101.3 | . | - | -
Cc1ccc(C(=O)Nc2ccc(S(=O)(=O)NCc3ccco3)cc2)cc1 | - | - | - | - | - | -
Cc1cc(C)c(S(=O)(=O)N2CCOC2CNC(=O)C(=O)NCCN(C)C)c(C)c1 (stereo unspecified) | - | - | - | - | - | -
COc1cccc(-c2nn(-c3ccc(C)cc3)cc2C(=O)N2CCc3cc(OC)c(OC)cc3C2)c1 | - | 46 | - | . | 63 | -
CCOc1ccccc1OCC(=O)Nc1cccc(S(=O)(=O)N2CCCCCC2)c1 | - | - | - | . | 57.8 | -
CC(=O)Nn1c(COc2ccccc2C)nc2ccccc2c1=O | - | - | - | - | - | -
Cc1cccc(NS(=O)(=O)c2cc(C(=O)N3CCc4ccccc4C3)ccc2Cl)c1C | - | - | - | - | 56 | -
Cc1ccc(S(=O)(=O)N2CCOCC2)cc1NC(=O)CNCc1ccc(Cl)cc1Cl | - | - | - | . | 59.5 | -
